Screens deposited in PubChem BioAssay by several laboratories.
Most compounds without a hit are left out; they make up all but 2.6% or so of the library.
Rad51 HR inh: human RAD51 strand exchange inhibitors, primary screen, biochemical, fluorescence; hRad51 DNA strand exchange, fluorescence dequenching; inhibition, % at 10 µM; hit rate 0.085% among 200,000;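 active = inhibition above 40% at the single screening dose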;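 note: 0% = DMSO control wells and 100% = blanks with heterologous ssDNA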
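Test system: preformed human Rad51 ssDNA filaments; also added: Donor/quencher-labelled 47-bp dsDNA substrate; doses: 10 µM final, single point; times: 37 °C 15-min filament assembly, 30-min compound preincubation, 15-min exchange; detection: FRET fluorescence dequenching, excitation 485 nm, emission 520 nm; read-out basis: Fluorescence-based percent inhibition, control- and blank-normalised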
HSF-1 act: HSF-1 activators, primary screen, NIH3T3-HGL cells, MG132 stress, luminescence, single point. NIH3T3-HGL HSF-1 luciferase reporter, 8 h; 100% = twice DMSO control signal. activation, % at 9 µM. hit rate 1.7% among 300,000;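 active = mean replicate activation of at least 50% with a set share of replicates each reaching 50%; inconclusive = only one of those two conditions met; inactive = mean below 50% and too few replicates reaching it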;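 note: 0% = median of the neutral control wells and 100% = twice that signal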
Hsp70 act: Hsp70 transcriptional activators, primary screen, cell-based, HeLa, Hsp70 promoter luciferase, luminescence, 10 µM. HeLa Hsp70 promoter luciferase reporter; scaled: vehicle 0, proteasome-inhibitor control 100%. activation, % at 10 µM. hit rate 0.04% among 200,000. AID 1203, 2008;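 active = activation above the mean across all tested compounds plus 3 SD, cutoff set per campaign, cut at about 5.5% in these data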;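 note: 100% = MG132 at 30 µM as the positive control and 0% = DMSO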
HSV replic up: enhancers of HSV replication in host cells, fold increase, host cell viability. hit rate 0.005% among 220,000. HSV replication augmentation in cells. maximum fold increase. AID 1956, 2009; in the data active = maximum fold increase above about 1.5; inconclusive = no clear call, values can overlap the other calls; tested in PC3 cells
MDM2 E3 inh: MDM2-luciferase reporter signal enhancers, primary screen, MDM2 E3 ligase inhibitor project, cell-based, luminescence, 1536-well; E3 ubiquitin-protein ligase Mdm2 (Homo sapiens), Q00987; cell-based MDM2 ubiquitination luciferase reporter, 2 h; 0 = plate control, 100 = twice control, blank-subtracted; signal enhancement, % at 5 µM; hit rate 0.11% among 210,000; AID 1230, 2008;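 active = signal enhancement of 30% or more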;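 note: luminescence tracks abundance of the self-degrading MDM2-luciferase fusion protein; higher signal means inhibition of MDM2 E3 ligase activity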
Target sequence (Q00987 whole entry, looked up, the tested form may be a part): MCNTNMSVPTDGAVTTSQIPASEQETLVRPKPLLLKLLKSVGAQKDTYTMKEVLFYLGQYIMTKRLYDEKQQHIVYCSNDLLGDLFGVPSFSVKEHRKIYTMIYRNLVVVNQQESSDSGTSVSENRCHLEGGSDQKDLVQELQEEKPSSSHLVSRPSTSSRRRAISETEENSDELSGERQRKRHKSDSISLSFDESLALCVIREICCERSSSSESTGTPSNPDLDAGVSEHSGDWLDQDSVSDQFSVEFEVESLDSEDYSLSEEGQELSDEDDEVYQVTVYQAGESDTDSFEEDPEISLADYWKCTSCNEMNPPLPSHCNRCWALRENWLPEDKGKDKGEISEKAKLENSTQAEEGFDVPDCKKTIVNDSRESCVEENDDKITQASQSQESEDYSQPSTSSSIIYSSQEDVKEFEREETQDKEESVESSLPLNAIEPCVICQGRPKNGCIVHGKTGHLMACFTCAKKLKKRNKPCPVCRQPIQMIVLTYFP
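system = mammalian cells stably expressing self-ubiquitinating, self-degrading MDM2 E3–luciferase fusion | quantity = 2000 cells per well seeded | incubation = 4 h cell settling then 2 h compound exposure, 37 °C | signal = SteadyLite luminescence, 15 min reagent step | benchmarks = plate control and blank wells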
HSF1 inhib: HSF1 inhibitors in luciferase reporter cells, primary screen, cell-based, NIH3T3, luminescence; NIH3T3-HGL HSE-luciferase, MG132-induced, luminescence 8 h; stronger effect = lower value; activity change, negative = inhibition, % at 7.5 µM (by protocol); hit rate 0.77% among 300,000; AID 2098, 2009;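 active = more than half of replicate wells show activity change below -50%, luminescence cut by over half; inconclusive = some wells, but at most half, below -50%; inactive = no replicate well below -50%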;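 note: luciferase reports HSF-1 transcriptional activity via heat shock element; 0% = median of DMSO wells and -100% = zero luminescence signal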
An asterisk follows results filed as active; i = inactive; ? = inconclusive; . = no result shown.

SMILES	Rad51 HR inh	HSF-1 act	Hsp70 act	HSV replic up	MDM2 E3 inh	HSF1 inhib
COc1ccc(NC(=O)COC(=O)/C=C/C(=O)OCC(=O)Nc2ccc(OC)c(Cl)c2)cc1Cl	-2.6	138.2*	-0.4	i	5.1	97.4
CS(=O)(=O)c1ccc(C(=O)OCC(=O)NC23CC4CC(CC(C4)C2)C3)cc1[N+](=O)[O-]	-8.1	51.0*	-0.3	i	-11.8	26.5
Cc1cccc(NC(=O)c2cc3ccccc3o2)c1	-3.1	76.4*	0.1	i	-14.2	44.5
CC(C)(c1ccccc1)c1ccc(OCCCN2CCNCC2)cc1	-9.7	56.1*	0.4	i	-13.3	20.7
COc1ccc(-c2nc3scc(-c4ccccc4)n3n2)cc1	-5.3	121.4*	-0.4	i	-2.2	62.2
Cc1ccc(OCC(=O)Nc2ccc3c(c2)nc(CCN2CCCCC2)n3C)cc1	.	76.0*	.	.	.	60.9
COC(=O)[C@@]1(Cc2ccc(OC)cc2)[C@H]2c3cc(C(=O)N4CCCC4)n(CCSCCO)c3C[C@H]2CN1C(=O)c1ccccc1	-2.6	.	0.1	i	.	.
Cc1ccc(S(=O)(=O)Cn2nnnc2CN(Cc2ccco2)CC2CCCO2)cc1 (configuration not stated)	-2.6	58.9*	0.0	i	-15.3	19.6
COCCn1c(SCC(=O)N2CCCCC2)nc2ccccc2c1=O	-0.1	35.1	-0.3	i	-0.8	6.5
Cc1cccc(-n2ncc3c(N(C)C4CCCCC4)ncnc32)c1	0.4	-92.2	.	i	-86.3	-91.3*
CCn1c(SCC(=O)Nc2oc(C)c3c(C)n[nH]c(=O)c23)nc2sc(C)c(C)c2c1=O	.	-77.8	.	.	.	-71.3*
CCCn1c(N2CCN(C(=O)Nc3ccccc3)CC2)nc2ccccc21	0.7	1.1	-0.1	i	-6.3	-0.4
C(=C\c1nnc(-c2cccs2)o1)/c1ccccc1	0.6	?	0.0	i	-40.1	40.3
CCOC(=O)/C=C/C(=O)Nc1nccs1	2.7	53.2*	-0.3	i	-11.9	33.1
O=C(O)CCCNC(=O)C(c1ccccc1)c1ccccc1	6.1	-9.4	0.1	i	-7.8	-3.4
Cc1ccc(-c2cn(S(=O)(=O)c3ccc(C)cc3)nc2N)cc1	-0.5	69.7*	-0.2	i	-10.8	26.0
Cc1cc2oc(=O)cc(Cn3ncc(Cl)c(Cl)c3=O)c2cc1Cl	.	81.4*	0.1	i	10.0	54.6
CC1SC(c2ccc(Cl)cc2)NC1=O (configuration not stated)	3.0	67.5*	-0.1	i	-8.1	24.1
C=CCN1C(=O)c2cccc3c(N4CCCCC4)ccc(c23)C1=O	i	40.4	-0.2	?	-8.3	13.4
BrC(/C=N/Nc1nc(N2CCOCC2)nc(N2CCOCC2)n1)=C/c1ccccc1	-3.9	64.2*	-0.2	i	-5.7	46.7
Cn1c(-c2ccccc2)cnc1SCC(=O)N1CCCc2ccccc21	-1.9	66.8*	1.1	i	-9.0	16.9
O=[N+]([O-])c1ccc(-c2nc(-c3ccncc3)no2)cc1	7.4	65.0*	.	i	.	31.2
CCOc1ccc(OCC)c(NC(=O)CN(C)S(=O)(=O)c2cnc[nH]2)c1	-3.5	-5.1	-0.5	i	-6.0	-2.7
CCN(CCCNC(=O)Cn1cc2c(n1)CCCC2)c1cccc(C)c1	-0.6	59.1*	-0.1	i	-14.9	44.9
COc1ccc(CN2CCN(S(=O)(=O)c3ccccc3)CC2)cc1Br	1.1	-69.3	-0.4	i	-11.1	-61.1*
SMILES	Rad51 HR inh	HSF-1 act	Hsp70 act	HSV replic up	MDM2 E3 inh	HSF1 inhib
CCOc1ccc(NC(=O)CN(C)S(=O)(=O)c2cnc[nH]2)cc1	-5.4	-0.9	-0.2	i	32.1*	-9.5
CCOC(=O)c1csc(NC(=O)c2ccccc2)n1	-1.2	49.6	-0.1	i	-12.4	26.1
Cc1c(C(=O)N2CCc3ccccc3C2)oc2ccc(S(=O)(=O)N3CCCCCC3)cc12	4.5	11.1	-0.5	i	-9.1	-0.8
COc1cccc(/C=N/NC(=O)c2cnccn2)c1	-5.5	-82.0	0.1	i	-8.0	-75.7*
CCOc1ccc(NCc2nnc(SCC(=O)Nc3cc(C)on3)n2-c2ccc(OC)cc2)cc1	-11.0	-82.6	-0.3	i	-11.4	-79.6*
CCOCCCNC(=O)Cn1cc2c(n1)CCCC2	-3.3	-7.3	-0.3	i	-15.8	-5.8
CCCn1c(C(O)c2ccc(OC)c(OC)c2)nc2ccccc21 (configuration not stated)	.	26.9	.	.	.	-2.4
COc1ccc(C2=NN(S(C)(=O)=O)C(c3cccs3)C2)cc1 (configuration not stated)	-2.3	15.0	0.6	i	-7.3	19.9
CCCCN1C(=O)/C(=C2\SC(N3CCCCC3)=NC2=O)c2ccccc21	2.6	51.4*	-0.3	i	-25.4	35.9
CC(C)(C)c1ccc(S(=O)(=O)N2CCCCC2)cc1	1.6	-0.1	-0.3	i	12.5	-8.9
CC(=O)Nc1ccc(Nc2cc(C)nc3c(-c4ccccc4)cnn23)cc1	-2.0	.	-0.4	i	-6.1	.
c1ccc(Cn2nnnc2C(c2cccs2)N2CCCCCC2)cc1 (configuration not stated)	0.0	21.9	-0.2	i	5.3	0.1
O=C(Nc1cccc(Br)c1)c1cc2ccccc2o1	4.6	86.0*	0.2	i	-4.8	56.0
Cc1ccc(NC(=O)CN2C(=O)NC(Cc3ccccc3)C2=O)c(Br)c1 (configuration not stated)	1.0	14.8	-0.2	i	5.7	-3.6
CCOC(=O)C1CCN(C(=O)c2cc3cc(C)ccc3[nH]2)CC1	.	9.8	.	.	.	14.8
c1ccc(OCc2cc(-c3ccccc3)no2)cc1	-12.1	61.3*	0.0	i	2.2	20.3
Cc1cccc(OCCCC(=O)NNC(=O)CCN2CCN(c3ccccc3)CC2)c1	.	-13.4	.	.	.	-7.5
Nc1cc([N+](=O)[O-])ccc1Nc1ccc(O)cc1	3.5	15.3	.	i	.	4.2
CCc1c(C)sc(NC(=O)Cc2ccccc2C)c1C(=O)N1CCOCC1	.	-20.1	.	.	.	-4.6
O=C1CC(c2ccccc2Cl)CC(O)=C1C=Nc1ccccc1 (configuration not stated)	-0.4	151.8*	-0.1	i	-3.6	118.5
COc1ccc(C2=NOC(C(=O)N3CCCCCC3)C2)cc1OC (configuration not stated)	1.5	-83.0	-0.1	i	0.1	-77.9*
O=C1CCC(CCC(=O)N2CCCC(C(=O)c3cccc(C(F)(F)F)c3)C2)=NN1 (configuration not stated)	.	23.2	0.1	i	-16.5	-4.0
O=S(=O)(Nc1ccncc1)c1ccccc1	-6.1	-4.7	-0.2	i	-5.6	-1.6
O=C(COc1ccccc1)Nc1nnc(S(=O)(=O)N2CCCCCC2)s1	.	-77.6	.	.	.	-71.0*
